Results published in ChEMBL document CHEMBL1139773, “New fluoro-diphenylchalcogen derivatives to explore the serotonin transporter by PET” (Bioorg Med Chem Lett, 2007).

What was measured:
Format in all cases: tissue-based
[1] = biological target: T1, Sodium-dependent serotonin transporter (Rattus norvegicus, UniProt P31652); experiment: Displacement of [3H]paroxetine from SERT in rat brain
Outline: (§1)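 Competition binding in rat cortical and striatal brain homogenates, with tissue assignment per transporter not specified. Radioligands were [3H]WIN 35,428 for DAT, [3H]nisoxetine for NET and [3H]paroxetine for SERT. Ki values are means of two independent experiments, each run in triplicate; some entries come from a single experiment (n = 1, in triplicate).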

[2] = biological target: Norepinephrine transporter (Rattus norvegicus, UniProt Q9WTR4); experiment: Displacement of [3H]nisoxetine from NET in rat brain; outline: as §1
Sequence of Norepinephrine transporter (Q9WTR4 whole entry): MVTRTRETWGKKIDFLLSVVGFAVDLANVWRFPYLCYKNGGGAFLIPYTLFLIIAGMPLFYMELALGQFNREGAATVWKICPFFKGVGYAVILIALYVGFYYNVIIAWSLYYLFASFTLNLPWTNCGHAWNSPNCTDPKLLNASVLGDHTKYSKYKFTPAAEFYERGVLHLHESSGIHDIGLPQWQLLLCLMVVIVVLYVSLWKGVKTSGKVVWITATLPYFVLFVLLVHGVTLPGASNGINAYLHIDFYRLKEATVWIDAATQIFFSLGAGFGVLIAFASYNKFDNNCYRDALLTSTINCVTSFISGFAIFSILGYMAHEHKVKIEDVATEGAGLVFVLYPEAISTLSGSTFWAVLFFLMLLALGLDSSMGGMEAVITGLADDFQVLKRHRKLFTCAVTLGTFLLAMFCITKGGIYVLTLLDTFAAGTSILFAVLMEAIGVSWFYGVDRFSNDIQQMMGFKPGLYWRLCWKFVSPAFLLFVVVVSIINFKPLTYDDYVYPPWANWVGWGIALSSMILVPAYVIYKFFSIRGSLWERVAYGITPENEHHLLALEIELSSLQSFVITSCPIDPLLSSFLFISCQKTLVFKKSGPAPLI

[3] = biological target: Sodium-dependent dopamine transporter (Rattus norvegicus, UniProt P23977); experiment: Displacement of [3H]WIN-35428 from DAT in rat brain; outline: as §1
Sequence of Sodium-dependent dopamine transporter (P23977 whole entry): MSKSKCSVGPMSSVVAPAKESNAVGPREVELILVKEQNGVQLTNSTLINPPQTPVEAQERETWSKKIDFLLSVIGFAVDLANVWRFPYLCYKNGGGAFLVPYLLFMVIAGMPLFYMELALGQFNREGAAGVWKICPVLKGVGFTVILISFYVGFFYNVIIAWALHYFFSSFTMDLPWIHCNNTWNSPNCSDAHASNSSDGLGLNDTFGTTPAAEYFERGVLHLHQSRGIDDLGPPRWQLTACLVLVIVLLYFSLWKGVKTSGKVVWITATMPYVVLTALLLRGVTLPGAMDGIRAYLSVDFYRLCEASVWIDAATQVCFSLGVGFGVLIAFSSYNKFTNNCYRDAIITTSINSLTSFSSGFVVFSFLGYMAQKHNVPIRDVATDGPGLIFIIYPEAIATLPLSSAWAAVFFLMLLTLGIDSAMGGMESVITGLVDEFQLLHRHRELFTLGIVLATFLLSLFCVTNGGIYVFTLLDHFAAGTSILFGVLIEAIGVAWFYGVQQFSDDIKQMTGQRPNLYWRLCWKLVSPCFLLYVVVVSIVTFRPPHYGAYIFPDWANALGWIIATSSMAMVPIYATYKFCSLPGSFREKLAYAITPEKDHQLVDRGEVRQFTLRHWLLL

[4] = biological target: T1, Sodium-dependent serotonin transporter; experiment: Displacement of [3H]citalopram from SERT in rat brain

T1 sequence (P31652 whole entry): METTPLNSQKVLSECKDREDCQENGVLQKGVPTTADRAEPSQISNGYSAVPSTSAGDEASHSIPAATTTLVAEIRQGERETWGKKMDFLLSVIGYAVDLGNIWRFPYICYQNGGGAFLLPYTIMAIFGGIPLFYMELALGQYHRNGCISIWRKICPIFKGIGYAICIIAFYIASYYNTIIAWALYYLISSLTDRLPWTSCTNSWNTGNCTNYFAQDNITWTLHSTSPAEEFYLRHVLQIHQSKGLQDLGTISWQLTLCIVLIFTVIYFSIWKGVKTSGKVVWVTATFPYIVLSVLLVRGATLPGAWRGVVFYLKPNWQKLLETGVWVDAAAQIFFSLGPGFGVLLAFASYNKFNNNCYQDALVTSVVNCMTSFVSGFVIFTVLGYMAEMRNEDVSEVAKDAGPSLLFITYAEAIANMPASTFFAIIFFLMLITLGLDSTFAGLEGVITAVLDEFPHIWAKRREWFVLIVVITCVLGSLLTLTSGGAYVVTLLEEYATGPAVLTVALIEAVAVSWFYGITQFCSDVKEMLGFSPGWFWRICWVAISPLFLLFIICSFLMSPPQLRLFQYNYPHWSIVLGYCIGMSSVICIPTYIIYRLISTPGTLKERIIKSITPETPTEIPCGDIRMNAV

Compound	Ki [1]	Ki [2]	Ki [3]	Ki [4]
Cc1ccc(Sc2ccc(F)cc2CN(C)C)c(N)c1	0.00027 µM	1.04 µM	3.65 µM	
CN(C)Cc1cc(F)ccc1Oc1ccc(C#N)cc1N	0.00291 µM	5.55 µM	68.3 µM	
CN(C)Cc1cc(Cl)ccc1Oc1ccc(F)cc1N		2.74 µM	2.53 µM	0.00206 µM
Cc1ccc(Sc2ccccc2CN(C)C)c(N)c1	0.00062 µM		4.16 µM	

More lines, in order of falling Ki [3], values ahead:

Ki [1]	Ki [2]	Ki [3]	Ki [4]	Compound
	17.9 µM	14.1 µM	0.00028 µM	CN(C)Cc1cc(F)ccc1Sc1ccc(C#N)cc1N
0.0134 µM	1.08 µM	4.36 µM		CN(C)Cc1ccccc1Oc1ccc(F)cc1N
0.00701 µM	0.518 µM	2.79 µM		Cc1ccc(Oc2ccc(F)cc2CN(C)C)c(N)c1
0.00035 µM	0.919 µM	1.84 µM		CN(C)Cc1cc(F)ccc1Sc1ccc(Cl)cc1N
